{"data": "Assay results from different studies", "RET": "Proto-oncogene tyrosine-protein kinase receptor Ret (RET, Homo sapiens, UniProt P07949)", "RET V804M": "Proto-oncogene tyrosine-protein kinase receptor Ret (RET, Homo sapiens, UniProt P07949, V804M)"}
{"Structure (SMILES)": "COc1ccc2oc(-c3ccc4nc(N)oc4c3)c/c(=N\\c3ccccc3NC(=O)CCN)c2c1", "target": "RET", "effect on": "binding", "tested at": "1 µM", "endpoint": "remaining binding", "value": "109%"}
{"Structure (SMILES)": "CN1CCN(C(=O)c2ccc(NC(=O)Nc3ccc(N(C)c4ccnc(Nc5ccc(CS(C)(=O)=O)cc5)n4)cc3)cc2)CC1", "target": "RET V804M", "effect on": "binding", "tested at": "1 µM", "endpoint": "remaining binding", "value": "0.5%"}
{"Structure (SMILES)": "CO[C@@H]1[C@H](N(C)C(=O)c2ccccc2)C[C@H]2O[C@]1(C)n1c3ccccc3c3c4c(c5c6ccccc6n2c5c31)C(=O)NC4", "target": "RET", "effect on": "enzyme activity", "action": "inhibitor", "tested at": "1 µM", "endpoint": "inhibition", "value": "95%"}
{"Structure (SMILES)": "Cc1ccc(NC(=O)c2ccnc(C(F)(F)F)c2)cc1-c1cc(OCCO)nc(N2CCOCC2)c1", "target": "RET V804M", "effect on": "binding", "tested at": "1 µM", "endpoint": "remaining binding", "value": "98%"}
{"Structure (SMILES)": "C1=C/COCc2cc(ccc2OCCN2CCCC2)Nc2nccc(n2)-c2cccc(c2)COC/1", "target": "Proto-oncogene tyrosine-protein kinase receptor Ret (RET, Homo sapiens, UniProt P07949, M918T)", "effect on": "binding", "tested at": "0.1 µM", "endpoint": "remaining binding", "value": "100%"}
{"Structure (SMILES)": "N#Cc1ccc(NC(=O)Nc2ccccc2)cc1", "target": "RET", "effect on": "cell-free assay", "method": "competition with immobilised ligand", "tested at": "25 µM", "endpoint": "remaining binding", "value": "100%"}
{"Structure (SMILES)": "CC#CC(=O)N1CCC[C@H]1c1nc(-c2ccc(C(=O)Nc3ccccn3)cc2)c2c(N)nccn12", "target": "RET", "effect on": "enzyme activity", "action": "inhibitor", "tested at": "1 µM", "endpoint": "inhibition", "value": "7%"}
{"Structure (SMILES)": "CCCCC(=O)Nc1ccc(-c2ccc3ncn(CCC)c(=O)c3c2)cn1", "target": "Proto-oncogene tyrosine-protein kinase receptor Ret (RET, Homo sapiens, UniProt P07949, V804L)", "effect on": "binding", "method": "competition with immobilised ligand", "tested at": "0.5 µM", "endpoint": "remaining binding", "value": "100%"}
